In ChEMBL document CHEMBL4229360, “Antimalarial agents against both sexual and asexual parasites stages: structure-activity relationships and biological studies of the Malaria Box compound 1-[5-(4-bromo-2-chlorophenyl)furan-2-yl]-N-[(piperidin-4-yl)methyl]methanamine (MMV019918) and analogues” (Eur J Med Chem, 2018):
pEC50, pIC50: −log10 of the molar value.

Experiments:
[1] = system: Plasmodium falciparum; assay: Antiplasmodial activity against chloroquine-sensitive Plasmodium falciparum D10 after 72 hrs by lactate dehydrogenase assay; assay type: functional, organism-based; conditions: D10, 72 h
How it was run: (§1)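 Asynchronous blood-stage cultures at 1–1.5% parasitemia and 1% final hematocrit in human A+ RBCs, RPMI 1640 with 1% AlbuMax, hypoxanthine, HEPES and glutamine. Serial dilutions from DMSO stocks, final DMSO <1%. Incubated 72 h at 37 °C under 1% O₂/5% CO₂. IC50 is the mean of ≥3 experiments in duplicate.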

[2] = system: Plasmodium falciparum; assay: Antiplasmodial activity against chloroquine-resistant Plasmodium falciparum W2 after 72 hrs by lactate dehydrogenase assay; assay type: functional, organism-based; conditions: W2, 72 h; how it was run: as §1
[3] = system: Plasmodium falciparum; assay: Gametocytocidal activity against Plasmodium falciparum 3D7 elo1-pfs16-CBG99 late-stage (4 to 5) gametocytes assessed as inhibition of parasite viability after 72 hrs by luciferase reporter assay; assay type: functional, organism-based; conditions: 3D7 elo1-pfs16-CBG99, 72 h
How it was run: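 Transgenic 3D7elo1-pfs16-CBG99 gametocytes express CBG99 luciferase from the pfs16 promoter. Stage IV–V gametocytes (Giemsa-checked) were exposed at day 8–10 after NAG addition to serial dilutions in complete medium for 72 h. Samples at 2% haematocrit were then mixed 1:1 with D-luciferin (1 mM, pH 5.5 citrate) for 10 min and luminescence was read. IC50 came from non-linear regression, mean of ≥3 experiments in duplicate.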

[4] = system: Plasmodium falciparum; assay: Antiplasmodial activity against gametocytes of Plasmodium falciparum NF54 infected in Anopheles stephensi mosquitoes after 24 hrs by standard membrane feeding assay; assay type: functional, organism-based; conditions: NF54, 24 h
[5] = Cardiotoxicity in Langendorff perfused Wistar rat heart assessed as reduction of left ventricular pressure; assay type: toxicity, tissue-based
[6] = Cardiotoxicity in Langendorff perfused Wistar rat heart assessed as coronary perfusion pressure at 0.1 to 10 uM; assay type: toxicity, tissue-based
[7] = Cardiotoxicity in Langendorff perfused Wistar rat heart assessed as frequency of heart rate at 0.1 uM by electrocardiography (reference value: 247.05 to 275.90 bpm); assay type: toxicity, tissue-based
[8] = Cardiotoxicity in Langendorff perfused Wistar rat heart assessed as frequency of heart rate at 1 uM by electrocardiography (reference value: 247.05 to 275.90 bpm); assay type: toxicity, tissue-based
[9] = Cardiotoxicity in Langendorff perfused Wistar rat heart assessed as frequency of heart rate at 3 uM by electrocardiography (reference value: 247.05 to 275.90 bpm); assay type: toxicity, tissue-based
[10] = Cardiotoxicity in Langendorff perfused Wistar rat heart assessed as frequency of heart rate at 10 uM by electrocardiography (reference value: 247.05 to 275.90 bpm); assay type: toxicity, tissue-based
[11] = Cardiotoxicity in Langendorff perfused Wistar rat heart assessed as cycle length interval time at 0.1 uM by electrocardiography (reference value: 217.15 to 242.23 milliseconds); assay type: toxicity, tissue-based
[12] = Cardiotoxicity in Langendorff perfused Wistar rat heart assessed as cycle length interval time at 1 uM by electrocardiography (reference value: 217.15 to 242.23 milliseconds); assay type: toxicity, tissue-based
[13] = Cardiotoxicity in Langendorff perfused Wistar rat heart assessed as cycle length interval time at 3 uM by electrocardiography (reference value: 217.15 to 242.23 milliseconds); assay type: toxicity, tissue-based
[14] = Cardiotoxicity in Langendorff perfused Wistar rat heart assessed as cycle length interval time at 10 uM by electrocardiography (reference value: 217.15 to 242.23 milliseconds); assay type: toxicity, tissue-based
[15] = Cardiotoxicity in Langendorff perfused Wistar rat heart assessed as PQ interval time at 0.1 uM by electrocardiography (reference value: 41.13 to 42.63 milliseconds); assay type: toxicity, tissue-based
[16] = Cardiotoxicity in Langendorff perfused Wistar rat heart assessed as PQ interval time at 1 uM by electrocardiography (reference value: 41.13 to 42.63 milliseconds); assay type: toxicity, tissue-based
[17] = Cardiotoxicity in Langendorff perfused Wistar rat heart assessed as PQ interval time at 3 uM by electrocardiography (reference value: 41.13 to 42.63 milliseconds); assay type: toxicity, tissue-based
[18] = Cardiotoxicity in Langendorff perfused Wistar rat heart assessed as PQ interval time at 10 uM by electrocardiography (reference value: 41.13 to 42.63 milliseconds); assay type: toxicity, tissue-based
[19] = Cardiotoxicity in Langendorff perfused Wistar rat heart assessed as QRS interval time at 0.1 uM by electrocardiography (reference value: 13.31 to 14.35 milliseconds); assay type: toxicity, tissue-based
[20] = Cardiotoxicity in Langendorff perfused Wistar rat heart assessed as QRS interval time at 1 uM by electrocardiography (reference value: 13.31 to 14.35 milliseconds); assay type: toxicity, tissue-based
[21] = Cardiotoxicity in Langendorff perfused Wistar rat heart assessed as QRS interval time at 3 uM by electrocardiography (reference value: 13.31 to 14.35 milliseconds); assay type: toxicity, tissue-based
[22] = Cardiotoxicity in Langendorff perfused Wistar rat heart assessed as QRS interval time at 10 uM by electrocardiography (reference value: 13.31 to 14.35 milliseconds); assay type: toxicity, tissue-based
[23] = Cardiotoxicity in Langendorff perfused Wistar rat heart assessed as QTc interval time at 0.1 uM by electrocardiography (reference value: 76.45 to 80.07 milliseconds); assay type: toxicity, tissue-based
[24] = Cardiotoxicity in Langendorff perfused Wistar rat heart assessed as QTc interval time at 1 uM by electrocardiography (reference value: 76.45 to 80.07 milliseconds); assay type: toxicity, tissue-based
[25] = Cardiotoxicity in Langendorff perfused Wistar rat heart assessed as QTc interval time at 3 uM by electrocardiography (reference value: 76.45 to 80.07 milliseconds); assay type: toxicity, tissue-based
[26] = Cardiotoxicity in Langendorff perfused Wistar rat heart assessed as QTc interval time at 10 uM by electrocardiography (reference value: 76.45 to 80.07 milliseconds); assay type: toxicity, tissue-based
[27] = molecular target: T1, Phosphoethanolamine N-methyltransferase (Plasmodium falciparum) (UniProt Q8IDQ9); assay: Inhibition of plasmodium falciparum phosphoethanolamine N-methyltransferase expressed in Escherichia coli assessed as remaining enzyme activity at 100 uM using phosphoethanolamine as substrate and [methyl-14C] SAM by radiochemical assay
T1 sequence (whole entry): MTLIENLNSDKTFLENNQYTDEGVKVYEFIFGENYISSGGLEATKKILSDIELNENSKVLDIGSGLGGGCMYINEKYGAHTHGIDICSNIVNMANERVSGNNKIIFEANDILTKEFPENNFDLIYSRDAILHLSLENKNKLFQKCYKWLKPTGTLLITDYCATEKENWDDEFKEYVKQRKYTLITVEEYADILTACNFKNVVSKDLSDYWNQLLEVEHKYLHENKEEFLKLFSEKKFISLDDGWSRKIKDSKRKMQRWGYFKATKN
How it was run: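 Recombinant PfPMT purified from E. coli, 2 μg per 100 μL reaction. Buffer 0.1 M HEPES-KOH pH 8.0, 2 mM Na2EDTA, 10% glycerol, 5% DMSO, with 30 μM SAM (100 nCi [methyl-14C]SAM) and 55 μM phosphoethanolamine; radiochemical read-out.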

[28] = molecular target: hERG (KCNH2) (Homo sapiens, UniProt Q12809); assay: Inhibition of human ERG at 50 uM
[29] = system: Plasmodium falciparum; assay: Antiplasmodial activity against Plasmodium falciparum asexual stage forms; assay type: functional, organism-based
[30] = system: Plasmodium falciparum; assay: Gametocytocidal activity against Plasmodium falciparum late stage gametocytes; assay type: functional, organism-based
[31] = system: Plasmodium falciparum; assay: Antiplasmodial activity against Plasmodium falciparum sexual stage forms; assay type: functional, organism-based
[32] = molecular target: Voltage-dependent L-type calcium channel subunit alpha-1C (Rattus norvegicus, UniProt P22002); assay: Inhibition of CaV1.2 channel in rat tail artery myocytes assessed as reduction in Ba2+ current at -50 mV holding potential by whole-cell patch-clamp assay; assay type: cell-based; conditions: rat
How it was run: (§2)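 Freshly isolated rat tail artery smooth muscle cells (collagenase digestion), whole-cell patch clamp at 20–22 °C. External solution: 5 mM Ba2+, 30 mM TEA; Cs+-based internal solution, pH 7.4. Currents from 250-ms pulses to 0 mV from Vh −50 mV at 0.067 Hz, after 7–10 min stabilisation. Leak corrected with 10 μM nifedipine. Peak current as % of control; n = 3–6 cells from ≥3 animals.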

[33] = molecular target: CaV1.2 channel (Rattus norvegicus, UniProt P22002); assay: Inhibition of CaV1.2 channel in rat tail artery myocytes assessed as reduction in Ba2+ current at 10 uM at -50 mV holding potential by whole-cell patch-clamp assay; assay type: cell-based; how it was run: as §2
Chain of CaV1.2 channel (P22002 whole entry): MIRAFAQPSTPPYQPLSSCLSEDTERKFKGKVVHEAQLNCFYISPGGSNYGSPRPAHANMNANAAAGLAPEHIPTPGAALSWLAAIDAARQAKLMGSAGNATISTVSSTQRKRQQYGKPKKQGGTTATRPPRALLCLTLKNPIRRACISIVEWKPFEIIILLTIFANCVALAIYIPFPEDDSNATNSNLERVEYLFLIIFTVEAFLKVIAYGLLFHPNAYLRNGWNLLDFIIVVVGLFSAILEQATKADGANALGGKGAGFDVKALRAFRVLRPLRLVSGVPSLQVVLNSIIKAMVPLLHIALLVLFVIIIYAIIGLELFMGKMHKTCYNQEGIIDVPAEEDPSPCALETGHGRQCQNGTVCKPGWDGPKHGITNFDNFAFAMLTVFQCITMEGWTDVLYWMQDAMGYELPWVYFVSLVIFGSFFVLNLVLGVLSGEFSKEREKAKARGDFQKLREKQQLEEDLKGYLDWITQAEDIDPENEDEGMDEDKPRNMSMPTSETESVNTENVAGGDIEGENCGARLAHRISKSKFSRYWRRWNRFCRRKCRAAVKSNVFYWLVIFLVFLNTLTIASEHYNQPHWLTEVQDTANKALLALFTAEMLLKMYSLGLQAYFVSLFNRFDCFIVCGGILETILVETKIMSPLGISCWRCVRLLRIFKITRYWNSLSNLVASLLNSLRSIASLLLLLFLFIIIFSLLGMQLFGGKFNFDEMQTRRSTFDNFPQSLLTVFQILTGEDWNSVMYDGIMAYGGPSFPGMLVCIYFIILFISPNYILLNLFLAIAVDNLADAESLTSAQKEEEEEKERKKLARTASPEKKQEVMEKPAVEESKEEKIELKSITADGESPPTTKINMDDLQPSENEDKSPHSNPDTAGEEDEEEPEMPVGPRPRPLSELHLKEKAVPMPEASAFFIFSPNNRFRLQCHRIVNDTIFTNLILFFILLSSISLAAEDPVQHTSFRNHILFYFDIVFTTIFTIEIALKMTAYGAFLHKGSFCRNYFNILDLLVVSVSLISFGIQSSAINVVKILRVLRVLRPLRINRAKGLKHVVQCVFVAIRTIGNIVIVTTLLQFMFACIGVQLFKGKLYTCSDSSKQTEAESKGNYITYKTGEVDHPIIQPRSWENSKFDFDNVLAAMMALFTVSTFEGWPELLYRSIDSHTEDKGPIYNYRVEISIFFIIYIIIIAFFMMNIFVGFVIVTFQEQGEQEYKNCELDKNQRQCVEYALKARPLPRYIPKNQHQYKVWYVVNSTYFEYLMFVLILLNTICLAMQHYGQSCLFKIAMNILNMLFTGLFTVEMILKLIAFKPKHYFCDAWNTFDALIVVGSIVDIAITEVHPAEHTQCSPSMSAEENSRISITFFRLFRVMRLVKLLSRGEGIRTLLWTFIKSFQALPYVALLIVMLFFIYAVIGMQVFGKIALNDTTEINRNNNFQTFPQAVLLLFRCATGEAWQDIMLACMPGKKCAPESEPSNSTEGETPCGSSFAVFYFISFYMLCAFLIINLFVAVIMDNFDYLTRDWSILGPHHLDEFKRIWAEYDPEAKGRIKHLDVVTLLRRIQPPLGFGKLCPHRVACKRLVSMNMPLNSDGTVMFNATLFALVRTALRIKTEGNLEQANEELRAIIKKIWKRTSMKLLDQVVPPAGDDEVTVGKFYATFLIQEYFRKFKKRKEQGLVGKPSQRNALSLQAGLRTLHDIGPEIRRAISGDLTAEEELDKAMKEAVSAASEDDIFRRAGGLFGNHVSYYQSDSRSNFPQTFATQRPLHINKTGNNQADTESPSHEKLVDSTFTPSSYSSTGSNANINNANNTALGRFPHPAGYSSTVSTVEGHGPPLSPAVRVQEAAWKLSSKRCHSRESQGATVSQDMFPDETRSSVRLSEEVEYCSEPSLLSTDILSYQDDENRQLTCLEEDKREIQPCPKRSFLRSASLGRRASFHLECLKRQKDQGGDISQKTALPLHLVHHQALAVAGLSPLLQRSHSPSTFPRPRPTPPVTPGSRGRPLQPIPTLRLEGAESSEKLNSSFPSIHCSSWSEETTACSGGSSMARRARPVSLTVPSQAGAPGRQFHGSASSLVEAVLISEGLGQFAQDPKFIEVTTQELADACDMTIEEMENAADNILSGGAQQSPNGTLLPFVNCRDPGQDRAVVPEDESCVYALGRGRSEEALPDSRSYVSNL

Chain of hERG (KCNH2) (Q12809 whole entry): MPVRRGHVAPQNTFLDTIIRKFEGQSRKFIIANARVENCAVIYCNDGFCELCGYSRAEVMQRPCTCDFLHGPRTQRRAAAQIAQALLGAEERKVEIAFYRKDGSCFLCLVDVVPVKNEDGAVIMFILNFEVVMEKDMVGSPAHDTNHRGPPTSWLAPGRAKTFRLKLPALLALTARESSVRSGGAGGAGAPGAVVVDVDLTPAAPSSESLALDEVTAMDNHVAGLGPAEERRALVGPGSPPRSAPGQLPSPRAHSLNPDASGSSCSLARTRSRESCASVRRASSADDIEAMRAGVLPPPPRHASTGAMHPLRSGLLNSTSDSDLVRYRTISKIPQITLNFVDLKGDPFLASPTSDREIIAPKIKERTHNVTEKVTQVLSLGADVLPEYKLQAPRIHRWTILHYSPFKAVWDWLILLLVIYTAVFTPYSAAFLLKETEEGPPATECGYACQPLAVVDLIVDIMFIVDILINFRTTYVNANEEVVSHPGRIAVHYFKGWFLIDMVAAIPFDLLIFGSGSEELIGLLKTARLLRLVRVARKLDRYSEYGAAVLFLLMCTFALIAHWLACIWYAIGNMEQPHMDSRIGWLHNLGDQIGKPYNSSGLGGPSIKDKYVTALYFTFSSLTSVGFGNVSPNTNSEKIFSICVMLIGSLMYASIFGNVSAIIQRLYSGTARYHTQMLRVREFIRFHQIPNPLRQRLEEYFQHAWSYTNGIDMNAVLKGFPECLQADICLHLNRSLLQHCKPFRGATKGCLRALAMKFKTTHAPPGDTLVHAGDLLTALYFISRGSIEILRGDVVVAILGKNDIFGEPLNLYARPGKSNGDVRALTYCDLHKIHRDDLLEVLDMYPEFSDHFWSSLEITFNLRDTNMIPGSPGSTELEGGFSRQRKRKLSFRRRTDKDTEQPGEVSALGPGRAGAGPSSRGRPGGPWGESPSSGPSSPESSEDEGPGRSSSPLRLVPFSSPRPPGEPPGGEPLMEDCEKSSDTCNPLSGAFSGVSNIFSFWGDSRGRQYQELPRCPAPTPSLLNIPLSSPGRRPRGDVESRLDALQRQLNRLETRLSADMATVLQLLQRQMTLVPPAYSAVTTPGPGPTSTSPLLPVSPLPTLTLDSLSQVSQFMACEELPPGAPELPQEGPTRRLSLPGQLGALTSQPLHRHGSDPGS
Chain of Voltage-dependent L-type calcium channel subunit alpha-1C (P22002 whole entry): as the sequence (P22002 whole entry) above

Clc1cc(Br)ccc1-c1ccc(CNCC2CCNCC2)o1
pIC50 [1]: 6.11
pIC50 [2]: 5.64
pIC50 [3]: 5.92
pEC50 [4]: 7.15
Activity [5]: Dose-dependent effect
Activity [6]: Non-Toxic
Activity [7]: 256.15 bpm
Activity [8]: 258.35 bpm
Activity [9]: 257.71 bpm
Activity [10]: 222.74 bpm
Time [11]: 235.08 ms
Time [12]: 232.48 ms
Time [13]: 233.9 ms
Time [14]: 272.57 ms
Time [15]: 42.29 ms
Time [16]: 42.5 ms
Time [17]: 47.9 ms
Time [18]: 67.5 ms
Time [19]: 14.25 ms
Time [20]: 15.8 ms
Time [21]: 17.46 ms
Time [22]: 23.75 ms
Time [23]: 81.51 ms
Time [24]: 80.93 ms
Time [25]: 82.1 ms
Time [26]: 80.99 ms
Activity [27]: 92%
inhibition at 50 µM [28]: 83%
pIC50 [29]: > 6.00
pIC50 [30]: > 6.00
pIC50 [31]: > 6.00
inhibition (INH) [32]: Dose-dependent effect
inhibition at 10 µM [33]: 57%
